Assay [1] deals with NB-4. The assay is described as follows: Induction of cell differentiation in human NB4 cells assessed as induction of induction of cell surface marker CD14 expression at 1 nM after 48 hrs. The format is functional, cell-based. In outline:
(§1)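 NB4 human promyelocytic leukemia cells kept in log-phase suspension in RPMI 1640 with 10% […] iron-supplemented bovine calf serum, 37 °C, 5% CO₂. Exposed to compounds at 1 nM for 48 h; 1 × 10⁶ cells washed twice in PBS, then labelled with MY4-RD1 and Mo1-FITC antibodies to measure surface CD14 and CD11b expression.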

Assay [2] has as its system NB-4. Kind of assay: Induction of cell differentiation in human NB4 cells assessed as induction of induction of cell surface marker CD11b expression at 1 nM after 48 hrs. The class given is functional, cell-based. In outline: as §1
Assay [3] can be described thus: Antiproliferative activity against human MCF10CA1a after 3 days by [3H]thymidine uptake assay. The class given is functional.

The source made the active and inactive calls. The rule behind the calls is not given here.

On to `C=C1/C(=C\C=C2/CCC[C@]3(C)[C@@H]([C@@H](C/C=C\C(O)(C(F)(F)F)C(F)(F)F)CCCC(C)(C)O)CC[C@@H]23)C[C@@H](O)C[C@@H]1F`, for which the result with NB-4 [1] (tested as the 2H-labelled form) and in the assay with NB-4 [2] (tested as the 2H-labelled form) was Active. On to `CC(C)(O)CCC[C@@H](C/C=C\C(O)(C(F)(F)F)C(F)(F)F)[C@H]1CC[C@H]2/C(=C/C=C3C[C@@H](O)C[C@H](O)C3)CCC[C@]12C`, for which the result in the assay on NB-4 [1] (tested as the 2H-labelled form) and in the assay with NB-4 [2] (tested as the 2H-labelled form) was Active. As usually defined, the IC50 is the concentration needed to halve the response being measured. Low values mean greater potency in that assay, high ones weaker potency in that assay. Consider `[2H]C([2H])([2H])C(O)(CCC[C@@H](C/C=C\C(O)(C(F)(F)F)C(F)(F)F)[C@H]1CC[C@H]2/C(=C/C=C3/C[C@@H](O)C[C@H](F)C3=C)CCC[C@]12C)C([2H])([2H])[2H]`, for which the IC50 in assay [3] is > 10 nM. For the compound `C=C1/C(=C\C=C2/CCC[C@]3(C)[C@@H]([C@H](C/C=C\C(O)(C(F)(F)F)C(F)(F)F)CCCC(C)(C)O)CC[C@@H]23)C[C@@H](O)C[C@@H]1F`, the result in the assay on NB-4 [1] (tested as the 2H-labelled form) and with NB-4 [2] (tested as the 2H-labelled form) was Active.

As to `C=C1/C(=C\C=C2/CCC[C@]3(C)[C@@H]([C@@H](CC#CC(O)(C(F)(F)F)C(F)(F)F)CCCC(C)(C)O)CC[C@@H]23)C[C@@H](O)C[C@@H]1O`, the result in the assay with NB-4 [1] (tested as the 2H-labelled form) and in the assay on NB-4 [2] (tested as the 2H-labelled form) was Active. For the compound `C=C1/C(=C\C=C2/CCC[C@]3(C)[C@@H]([C@@H](CC#CC(O)(C(F)(F)F)C(F)(F)F)CCCC(C)(C)O)CC[C@@H]23)C[C@@H](O)C[C@@H]1F`, the result in the assay with NB-4 [1] (tested as the 2H-labelled form) and in the assay on NB-4 [2] (tested as the 2H-labelled form) was Active. For the compound `CC(C)(O)CCC[C@H](CC#CC(O)(C(F)(F)F)C(F)(F)F)[C@H]1CC[C@H]2/C(=C/C=C3C[C@@H](O)C[C@H](O)C3)CCC[C@]12C`, the result in the assay on NB-4 [1] (tested as the 2H-labelled form) and with NB-4 [2] (tested as the 2H-labelled form) was Active. `[2H]C([2H])([2H])C(O)(CCC[C@H](C/C=C\C(O)(C(F)(F)F)C(F)(F)F)[C@H]1CC[C@H]2/C(=C/C=C3/C[C@@H](O)C[C@H](F)C3=C)CCC[C@]12C)C([2H])([2H])[2H]` gave an IC50 in assay [3] of 6.9 nM.

With `C=C1/C(=C\C=C2/CCC[C@]3(C)[C@@H]([C@H](C/C=C\C(O)(C(F)(F)F)C(F)(F)F)CCCC(C)(C)O)CC[C@@H]23)C[C@@H](O)C[C@@H]1O`, the result with NB-4 [1] (tested as the 2H-labelled form) and in the assay on NB-4 [2] (tested as the 2H-labelled form) was Active. As to `C=C1/C(=C\C=C2/CCC[C@]3(C)[C@@H]([C@H](CC#CC(O)(C(F)(F)F)C(F)(F)F)CCCC(C)(C)O)CC[C@@H]23)C[C@@H](O)C[C@@H]1O`, the result with NB-4 [1] (tested as the 2H-labelled form) and in the assay on NB-4 [2] (tested as the 2H-labelled form) was Active. `[2H]C([2H])([2H])C(O)(CCC[C@@H](CC#CC(O)(C(F)(F)F)C(F)(F)F)[C@H]1CC[C@H]2/C(=C/C=C3C[C@@H](O)C[C@H](O)C3)CCC[C@]12C)C([2H])([2H])[2H]` showed a half-maximal inhibitory concentration (IC50) in assay [3] of 0.12 nM. On the same count and under the same terms, the figure for `[2H]C([2H])([2H])C(O)(CCC[C@@H](C/C=C\C(O)(C(F)(F)F)C(F)(F)F)[C@H]1CC[C@H]2/C(=C/C=C3/C[C@@H](O)C[C@H](O)C3=C)CCC[C@]12C)C([2H])([2H])[2H]` is 1.6 nM. For the compound `C=C1/C(=C\C=C2/CCC[C@]3(C)[C@@H]([C@H](C)CCCC(C)(C)O)CC[C@@H]23)C[C@@H](O)C[C@@H]1O`, the result in the assay with NB-4 [1] and with NB-4 [2] was Active. `[2H]C([2H])([2H])C(O)(CCC[C@H](C/C=C\C(O)(C(F)(F)F)C(F)(F)F)[C@H]1CC[C@H]2/C(=C/C=C3/C[C@@H](O)C[C@H](O)C3=C)CCC[C@]12C)C([2H])([2H])[2H]`: the IC50 in assay [3] turned out to be 0.56 nM.

In the case of `C=C1/C(=C\C=C2/CCC[C@]3(C)[C@@H]([C@H](CC#CC(O)(C(F)(F)F)C(F)(F)F)CCCC(C)(C)O)CC[C@@H]23)C[C@@H](O)C[C@@H]1F`, the result with NB-4 [1] (tested as the 2H-labelled form) and in the assay on NB-4 [2] (tested as the 2H-labelled form) was Active. As for `[2H]C([2H])([2H])C(O)(CCC[C@@H](C/C=C\C(O)(C(F)(F)F)C(F)(F)F)[C@H]1CC[C@H]2/C(=C/C=C3C[C@@H](O)C[C@H](O)C3)CCC[C@]12C)C([2H])([2H])[2H]`, the IC50 in assay [3] came to 3.2 nM. That is a single-digit nanomolar value. With `CC(C)(O)CCC[C@H](C/C=C\C(O)(C(F)(F)F)C(F)(F)F)[C@H]1CC[C@H]2/C(=C/C=C3C[C@@H](O)C[C@H](O)C3)CCC[C@]12C`, the result in the assay with NB-4 [1] (tested as the 2H-labelled form) and in the assay with NB-4 [2] (tested as the 2H-labelled form) was Active. For `CC(C)(O)CCC[C@@H](CC#CC(O)(C(F)(F)F)C(F)(F)F)[C@H]1CC[C@H]2/C(=C/C=C3C[C@@H](O)C[C@H](O)C3)CCC[C@]12C`, the outcome with NB-4 [1] (tested as the 2H-labelled form) and in the assay on NB-4 [2] (tested as the 2H-labelled form) was Active. As for `C=C1/C(=C\C=C2/CCC[C@]3(C)[C@@H]([C@@H](C/C=C\C(O)(C(F)(F)F)C(F)(F)F)CCCC(C)(C)O)CC[C@@H]23)C[C@@H](O)C[C@@H]1O`, the result with NB-4 [1] (tested as the 2H-labelled form) and in the assay on NB-4 [2] (tested as the 2H-labelled form) was Active. In turn, `[2H]C([2H])([2H])C(O)(CCC[C@H](CC#CC(O)(C(F)(F)F)C(F)(F)F)[C@H]1CC[C@H]2/C(=C/C=C3/C[C@@H](O)C[C@H](F)C3=C)CCC[C@]12C)C([2H])([2H])[2H]` had an IC50 in assay [3] of 1.6 nM. For `[2H]C([2H])([2H])C(O)(CCC[C@H](CC#CC(O)(C(F)(F)F)C(F)(F)F)[C@H]1CC[C@H]2/C(=C/C=C3C[C@@H](O)C[C@H](O)C3)CCC[C@]12C)C([2H])([2H])[2H]`, in assay [3], the IC50 is 0.19 nM.

For the compound `[2H]C([2H])([2H])C(O)(CCC[C@@H](CC#CC(O)(C(F)(F)F)C(F)(F)F)[C@H]1CC[C@H]2/C(=C/C=C3/C[C@@H](O)C[C@H](F)C3=C)CCC[C@]12C)C([2H])([2H])[2H]`, inhibition in assay [3] was half-maximal at 0.56 nM (IC50). This IC50 lies about 2.9-fold higher than the previous one. In turn, `[2H]C([2H])([2H])C(O)(CCC[C@@H](CC#CC(O)(C(F)(F)F)C(F)(F)F)[C@H]1CC[C@H]2/C(=C/C=C3/C[C@@H](O)C[C@H](O)C3=C)CCC[C@]12C)C([2H])([2H])[2H]` returned an IC50 in assay [3] of 0.062 nM. `[2H]C([2H])([2H])C(O)(CCC[C@H](C/C=C\C(O)(C(F)(F)F)C(F)(F)F)[C@H]1CC[C@H]2/C(=C/C=C3C[C@@H](O)C[C@H](O)C3)CCC[C@]12C)C([2H])([2H])[2H]` yielded a half-inhibitory concentration (IC50) in assay [3] of 0.43 nM.

In turn, `[2H]C([2H])([2H])C(O)(CCC[C@H](CC#CC(O)(C(F)(F)F)C(F)(F)F)[C@H]1CC[C@H]2/C(=C/C=C3/C[C@@H](O)C[C@H](O)C3=C)CCC[C@]12C)C([2H])([2H])[2H]` came in with an IC50 in assay [3] of 0.053 nM. This IC50 is about 8.1-fold lower than that of the compound before.

Values taken from ChEMBL document CHEMBL1152439, “Calcitriol derivatives with two different side chains at C-20. V. Potent inhibitors of mammary carcinogenesis and inducers of leukemia differentiation” (J Med Chem, 2009).
